Common to all, as to assay type: functional
Assay [1] is filed under the species Mus musculus. The assay is described as follows: antineoplastic activity on the survival time of mice bearing L1210 leukemia.% T/C represents the ratio of the survival time of treated to control mice * 100. The method, boiled down: (§1)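 L1210 leukemia-bearing CD2F1 mice, 5-10 per group, received the drug as an ip suspension once daily for 6 consecutive days, starting 24 h after tumor implantation. %T/C is treated over control survival time ×100. Average weight change is measured from the onset to the termination of treatment.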

The species named for assay [2] is Mus musculus. The assay is described as follows: antineoplastic activity on the survival time of mice bearing L1210 leukemia. Average weight change of mice from onset to termination of drug treatment. The method, boiled down: as §1
Assay [3] is filed under the species Mus musculus. The assay is described as follows: The compound was tested for antineoplastic activity on the survival time of mice bearing L1210 leukemia. Average weight change of mice from onset to termination of therapy. The method, boiled down:
(§2)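 CD2F1 mice bearing L1210 leukemia, 5-10 per group. Drug was given ip as a suspension twice daily (about 12 h apart) for 6 consecutive days, starting 24 h after tumor implantation. Mean survival counts only mice dying before day 60. Survivors beyond 60 days are scored as long-term. Body-weight change is measured from the start to the end of therapy.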

The species entered for assay [4] is Mus musculus. Put plainly: The compound was tested for antineoplastic activity on the survival time of mice bearing L1210 leukemia. Optimum daily dosage of the compound.
Assay [5] is filed under the species Mus musculus. Put plainly: The compound was tested for antineoplastic activity on the survival time of mice bearing L1210 leukemia. Average survival time includes only those mice that died prior to day 60. The method, boiled down: as §2
The species entered for assay [6] is Mus musculus. The assay is described as follows: The compound was tested for antineoplastic activity on the survival time of mice bearing L1210 leukemia.% T/C represents the ratio of the survival time of treated to control mice * 100.
The species entered for assay [7] is Mus musculus. Put plainly: Survival time of mice(out of 5) bearing L1210 leukemia. Long term survivors are the number of mice that survived for >60 days relative to the total number of treated mice. Put shortly:
as §2

For a further assay, the species on record is Bos taurus. Put plainly: Effect on rate of glucuronidation of the hydroxyl group by bovine UDP-glucuronyltransferase. The method, boiled down:
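UDP formed during glucuronidation was measured by a coupled enzymatic assay, and the rate was calculated from NADH absorbance using an extinction coefficient of 6.22 × 10^6 cm2 mol-1. Test agents were dissolved in DMSO at final concentrations of 0.5 mM (hydroxyl-substituted pyridines) and 0.1 mM (hydroxyl-substituted isoquinolines). Model compounds lacking the thiosemicarbazone group were used because thiosemicarbazones interfere with the absorbance.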

For assay [8], the species on record is Mus musculus. Put plainly: antineoplastic activity on the survival time of mice bearing L1210 leukemia. Daily dosage of the compound. The method, boiled down:
as §1

“And” between values parts separate entries of the source, which are not always exact repeats. Identical values can stand only once.

For orientation: T/C means the ratio of treated to control.

Turning to `CNc1cnc(/C=N\N=C(\N)S)c2ccccc12`, the T/C in the assay filed under Mus musculus [1] was 177% and 159% and 179%. Further, the Average weight change in the assay listed under Mus musculus [2] is 1% and 3% and 8%.

`N/C(S)=N/N=C\c1ncc(N)c2ccccc12`: the Average weight in the assay filed under Mus musculus [3] was -7.8%. The Dose in the assay listed under Mus musculus [4] turned out to be 40 mg/kg. In the assay filed under Mus musculus [5], this compound gave an Average survival of 13.5 days. In addition, the T/C in the assay filed under Mus musculus [6] is 165%; in the assay filed under Mus musculus [1], 177% and 174% and 162%. The Average weight change in the assay listed under Mus musculus [2] was 3.2% and 3.6% and 3%. In addition, the Long-term survivors in the assay filed under Mus musculus [7] was found to be 3.

Regarding `Cc1ncc(C)c2c(O)cccc12`, the Relative rate in the assay listed under Bos taurus was 0.08.

On to `Cc1nccc2c(O)cccc12`, for which the Relative rate in the assay listed under Bos taurus was 1.

As to `N/C(S)=N/N=C/c1ccc(N)cn1`, in the assay listed under Mus musculus [3], the Average weight was -7.6%. Besides, the Dose in the assay listed under Mus musculus [4] was determined as 20 mg/kg. Further, the Average survival in the assay filed under Mus musculus [5] turned out to be 19.2 days. Moreover, the T/C in the assay filed under Mus musculus [6] is 234%; in the assay listed under Mus musculus [1], 129% and 140% and 138%. In the assay filed under Mus musculus [2], the Average weight change was -18% and -2.8% and 0%. Also, in the assay listed under Mus musculus [7], the Long-term survivors came out at 1.

Regarding `Cc1ncccc1O`, in the assay filed under Bos taurus, the Relative rate was 0.65.

Turning to `Cc1ccnc(C)c1O`, the Relative rate in the assay filed under Bos taurus came to 0.81.

`Oc1cccc2cnccc12` showed a Relative rate in the assay filed under Bos taurus of 0.45.

As for `NCCNc1cnc(/C=N\N=C(\N)S)c2ccccc12`, in the assay listed under Mus musculus [8], the Dose was 60 mg/kg and 40 mg/kg and 20 mg/kg. Also, the T/C in the assay listed under Mus musculus [1] is 145% and 120% and 116%. Moreover, the Average weight change in the assay filed under Mus musculus [2] was -4.6% and -5%.

In the assay filed under Bos taurus, `Cc1cc(C)c(O)cn1` gave a Relative rate of 1.

For the compound `N/C(S)=N/N=C\c1ncc(N2CCOCC2)c2c(N)cccc12`, in the assay listed under Mus musculus [1], the T/C was 138% and 141% and 149%. Further, the Average weight change in the assay listed under Mus musculus [2] was 2% and 7.3% and 6.8%.

As for `Cc1ccc(O)cn1`, the Relative rate in the assay listed under Bos taurus amounted to 0.59.

(Values after ChEMBL document CHEMBL1128324, “Synthesis and antitumor activity of 4- and 5-substituted derivatives of isoquinoline-1-carboxaldehyde thiosemicarbazone” (1995).)
